The source made the active and inactive calls.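 Rule for the calls: active = compounds whose mean IC50 across repeat dose response tests falls below a set limit; inactive = the rest.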
test system: AML12 mouse hepatocytes, BODIPY lipid droplet imaging; experiment: hepatocyte lipid droplet accumulation inhibitors, dose response, imaging, AML12 mouse hepatocytes, high-content (AID 463191); details: cells loaded with 100 µM oleic acid
Method in brief: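 Material: mouse AML12 hepatocytes; dosing: Seven-point series from 32 to 0.5 µM, 0.32% DMSO; schedule: ~20 h pre-growth at 37 °C, overnight treatment; benchmarks: Triacsin-C at 5 µM as positive control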

SMILES	IC50
CCOc1ccc(CCNC(=O)C2CC(=O)N(Cc3ccc(OC)cc3)C2)cc1OCC (centres undefined)	3810 nM
COc1ccc(C(=O)OCC(=O)NC(C)CCc2ccccc2)cc1OC (centres undefined)	11700 nM (inactive)
CCCCCCn1c(SCC(=O)Nc2cc(C)on2)nc2ccccc2c1=O	750 nM
COc1ccc(Cl)cc1NC(=O)CN1C(=O)NC2(CCCC2)C1=O	4270 nM
COc1cc(NC(=O)c2ccco2)c(OC)cc1NC(=O)CCC(=O)Nc1cc(C)cc(C)c1	< 500 nM
CCCCn1c(N)c(-c2nc3ccccc3s2)c2c([N+](=O)[O-])nn(CC)c(=O)c21	9330 nM (inactive)
CCOc1ccccc1NC(=O)N1CCCC1C(=O)Nc1ccc(-n2cnnn2)c(C)c1 (centres undefined)	1420 nM
COc1ccc(C(C(=O)NC(C)(C)C)N(Cc2ccccc2)C(=O)CCC(=O)Nc2cc(C)on2)cc1 (centres undefined)	8980 nM (inactive)
CCOc1ccc(C(=O)OCC(=O)Nc2cc(C)on2)cc1OCC	1800 nM
CCOc1ccc(-c2csc(NNC3=NCCCCC3)n2)cc1	1220 nM
CCOc1ccc(CCNC(=O)c2cc(C)nc3ccccc23)cc1OCC	6400 nM (inactive)
CCOc1ccc(CCNC(=O)c2c(C)nn(-c3ccccc3)c2Cl)cc1OCC	7560 nM (inactive)
COc1ncccc1C(=O)NC1CCCc2c1cnn2-c1ccc(C)c(C)c1 (centres undefined)	3440 nM
COc1ccc(C2(c3ccc(OC)cc3)NC(=O)N(CC(=O)Nc3ccc(OC)c(OC)c3)C2=O)cc1	6860 nM (inactive)
CCOc1ccc(CCNC(=O)CCNC(=O)c2ccccc2Cl)cc1OCC	5880 nM (inactive)
COc1ccc(CCNC(=O)[C@H](C)N2C(=O)N3CCc4c([nH]c5ccccc45)[C@@]3(C)C2=O)cc1OC	1780 nM
CCOc1ccc(CCNC(=O)COC(=O)c2cc(OC)c(OC)c(OC)c2)cc1OCC	559 nM
CCOC(=O)N1CCN(C(=O)CSCC(=O)Nc2nc(-c3ccc(-c4ccccc4)cc3)cs2)CC1	14200 nM (inactive)
COc1cccc(CNC(=O)CCCc2c[nH]c3ccccc23)c1	6600 nM (inactive)
O=C(NC1CCCc2c1cnn2-c1ccccc1F)c1ccccn1 (centres undefined)	> 32000 nM (inactive)
COc1ccc(C2(c3ccc(OC)cc3)NC(=O)N(CC(=O)Nc3ccccc3C)C2=O)cc1	1520 nM
O=C1C(NS(=O)(=O)c2cccs2)=C(N2CCN(c3cccc(C(F)(F)F)c3)CC2)C(=O)c2ccccc21	751 nM

SMILES	IC50
Cc1cc(C(=O)NC2CCCc3c2cnn3-c2cccc(C)c2C)c(C)o1 (centres undefined)	2230 nM
COc1ccc(C(=O)OCC(=O)NC(C)CCc2ccccc2)c(OC)c1 (centres undefined)	10600 nM (inactive)
CCOc1ccc(CCNC(=O)c2cc3sccc3n2CC)cc1OCC	< 500 nM
CCOc1ccccc1NC(=O)N1CCC(C(=O)c2ccc(F)cc2)CC1	4480 nM
Cc1cccc(NC(=O)[C@H](C)NC(=O)[C@@H]2Cc3ccccc3CN2C(=O)OC(C)(C)C)c1	1630 nM
CCn1cc(CCCC(=O)NCc2ccccc2OC)c2ccccc21	4000 nM
CCOc1ccc(CCNC(=O)CSc2cc(=O)n(CC)c3ccccc23)cc1OCC	1100 nM
CCOc1ccc(CCNC(=O)COc2cc(=O)n(C)c3ccccc23)cc1OCC	3950 nM
CCOc1ccc2nc(NC(=O)CSc3nc4ccccc4c(=O)n3Cc3ccco3)sc2c1	620 nM
COc1ccc(C(C(=O)NC(C)(C)C)N(Cc2cccs2)C(=O)CCC(=O)Nc2cc(C)on2)cc1 (centres undefined)	4160 nM
CCc1c(C#N)c(SCCC(=O)Nc2cccc(OC)c2)nc2c1C(=O)CC(C)(C)C2	1410 nM
CCOc1ccc(CCNC(=O)c2nnc(Cc3ccc(F)cc3)o2)cc1OCC	1570 nM
COCCCn1c(SCC(=O)Nc2ccc(NC(=O)c3ccco3)c(OC)c2)nc2ccccc2c1=O	1850 nM
COc1ccc(CCNC(=O)CN2C(=O)c3cccc4cccc(c34)C2=O)cc1OC	5770 nM (inactive)
COc1cccc(C(=O)NC2CCCc3c2cnn3-c2cc(C)cc(C)c2)c1 (centres undefined)	2060 nM
Cc1cc(C)cc(NC(=O)CCC(=O)Nc2cc(C)on2)c1	7620 nM (inactive)
COc1ccc(C(=O)CCC(=O)NCCc2c[nH]c3ccccc23)cc1OC	2120 nM
Cc1cccc(NC(=O)CSc2nc3ccccc3nc2N2CCCC2)c1	5070 nM (inactive)
COc1ccc(NC(=O)[C@H](C)NC(=O)[C@@H]2Cc3ccccc3CN2C(=O)OC(C)(C)C)cc1	7120 nM (inactive)
Cc1ccc(-n2nc3c(=O)n(CC(=O)NC4CCCCC4)nc(C)c3c2C)cc1	4730 nM
CCOc1ccc(C(=O)NCC(=O)NC(C)CCc2ccccc2)cc1OCC (centres undefined)	858 nM
CCOc1ccc(CCNC(=O)CCc2nnc3ccc(N4CCCCC4)nn23)cc1OCC	582 nM

SMILES	IC50
CCOc1ccc(CCNC(=O)CCc2nnc3ccc(N4CCCC4)nn23)cc1OCC	1810 nM
COc1ccc(CCNC(=O)Cc2cccc(C(F)(F)F)c2)cc1OC	9060 nM (inactive)
CCCc1ccc(-c2csc(NC(=O)Cc3cccs3)n2)cc1	1480 nM
Cc1sc(NC(=O)Cc2ccc3c(c2)OCO3)nc1-c1ccc2c(c1)CCN2C(=O)c1ccccc1F	1790 nM
COC(=O)/C(=C\c1ccc2c(c1)c1ccccc1n2C)NC(=O)c1ccccc1	3300 nM
CCOc1ccc(CCNC(=O)Cn2nc(C)c3c(C)n(-c4ccccc4)nc3c2=O)cc1OCC	< 500 nM
CCOc1ccc(CCNC(=O)c2cc3sc(Cl)cc3n2C)cc1OCC	< 500 nM
CC1Cc2cc(S(=O)(=O)NCCC(=O)N(C)Cc3ccccc3)ccc2N1C(=O)C1CC1 (centres undefined)	7520 nM (inactive)
CCC(C)(C)NC(=O)C(c1ccc(OC)cc1)N(Cc1ccccc1)C(=O)CCC(=O)Nc1cc(C)on1 (centres undefined)	3420 nM
CCOc1ccc(CCNC(=O)Nc2cccc(OC)c2)cc1OCC	< 500 nM
CCOc1ccc(CCNC(=O)COC(=O)c2c(C)nn(-c3ccccc3)c2C)cc1OCC	< 500 nM
CCOc1ccc(CCNC(=O)CCc2nc(-c3ccc(OC)cc3)no2)cc1OCC	782 nM
CCOc1ccc(CCNC(=O)/C=C/c2ccco2)cc1OCC	1050 nM
O=C(NCc1ccc2c(c1)OCO2)c1cc(-c2ccccc2)c(N2CCOCC2)s1	715 nM
CCOc1ccc(C(=O)OCC(=O)Nc2nc(OC)cc(OC)n2)cc1OCC	1120 nM
CCC(C(=O)NCc1cccc(C)c1)n1nc(C)c2c(C)n(-c3ccccc3)nc2c1=O (centres undefined)	6770 nM (inactive)
CC1CCCN(C2=C(NS(=O)(=O)c3ccc(Br)cc3)C(=O)c3ccccc3C2=O)C1 (centres undefined)	927 nM
O=C(Cc1cccc2ccccc12)Nc1nc(-c2cccc([N+](=O)[O-])c2)cs1	4300 nM
CCOc1ccc(CCNC(=O)Cn2cccc2C(=O)c2ccccc2)cc1OCC	1640 nM
CCOc1ccc(CCNC(=O)c2cccs2)cc1OCC	2350 nM

Source: PubChem BioAssay AID463191 (Sanford-Burnham Center for Chemical Genomics, 2010)
